Calls of active or inactive are those of the source. The rule behind the calls is not given here.
Experiments:
[1] = tested on: Mus musculus; experiment: Antiinflammatory activity in CD-1 mouse assessed as reduction in zymosan-induced LTC4 formation in peritoneal cavity at 10 mg/kg, ip preincubated for 30 mins followed by zymosan addition measured after 30 mins by ELISA; format: functional, organism-based
Summary of the method: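 CD-1 male mice (6-8 weeks), n=6 per group, given 10 mg/kg i.p. in 2% DMSO/saline vehicle 30 min before i.p. zymosan (500 µL of 2 mg/mL suspension). Peritoneal cavity washed with 3 ml PBS 30 min after zymosan; LTC4 measured in exudate. One-way ANOVA with Bonferroni test.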

[2] = target: Cyclooxygenase (Homo sapiens, UniProt P35354+P23219); experiment: Inhibition of COX1/2 (unknown origin) at 10 uM; format: protein assay
[3] = target: T1, Polyunsaturated fatty acid lipoxygenase ALOX15 (Homo sapiens) (UniProt P16050); experiment: Modulation of 15-LO-mediated 15-HETE level in human M2 macrophages derived from IL4-polarized human monocyte derived macrophages at 3 uM preincubated for 15 mins followed by Escherichia coli (O6:K2:H1) challenge for 90 mins by LC-MS/MS analysis
T1 sequence (whole entry): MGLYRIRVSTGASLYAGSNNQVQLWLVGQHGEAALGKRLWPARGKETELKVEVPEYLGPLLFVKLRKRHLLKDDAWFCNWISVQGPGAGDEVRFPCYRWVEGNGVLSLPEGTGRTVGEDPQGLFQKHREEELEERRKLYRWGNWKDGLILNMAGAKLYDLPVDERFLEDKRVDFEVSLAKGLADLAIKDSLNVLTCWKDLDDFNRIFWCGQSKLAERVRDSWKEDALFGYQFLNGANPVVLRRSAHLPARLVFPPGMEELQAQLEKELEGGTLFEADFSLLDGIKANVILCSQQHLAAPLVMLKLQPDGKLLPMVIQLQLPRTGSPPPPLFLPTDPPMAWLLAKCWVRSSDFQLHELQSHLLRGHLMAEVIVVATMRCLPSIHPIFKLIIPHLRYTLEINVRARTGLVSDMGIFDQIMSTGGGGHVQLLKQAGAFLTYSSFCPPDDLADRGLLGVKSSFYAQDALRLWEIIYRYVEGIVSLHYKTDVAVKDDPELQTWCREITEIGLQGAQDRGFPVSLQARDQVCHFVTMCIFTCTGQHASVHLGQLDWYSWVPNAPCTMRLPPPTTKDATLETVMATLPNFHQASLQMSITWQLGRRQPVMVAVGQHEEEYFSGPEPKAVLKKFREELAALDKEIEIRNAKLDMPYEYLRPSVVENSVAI
Summary of the method: (§1)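 Monocytes differentiated 6 days with M-CSF (20 ng/ml), then polarized 48 h with IL-4 20 ng/ml (M2). Cells (2 × 10^6) in PBS/1 mM CaCl2 pre-incubated 15 min at 37 °C with 3 µM compound or 0.1% DMSO, then challenged with E. coli O6:K2:H1 (1:50) for 90 min. Lipid mediators extracted by SPE with deuterated internal standards and quantified by UPLC-MS/MS as % of vehicle.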

[4] = tested on: Mus musculus; experiment: Antiinflammatory activity in zymosan induced CD-1 mouse model of inflammation assessed as reduction in leukocyte recruitment in air pouch at 10 mg/kg, ip preincubated for 30 mins followed by zymosan challenge and measured after 4 hrs by trypan blue staining-based burker's chamber method; format: functional, organism-based
Summary of the method: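 Air pouch formed by s.c. injection of 2.5 mL sterile air in CD-1 mice; on day 6, 10 mg/kg i.p. (2% DMSO/saline) given 30 min before 1 ml 1% w/v zymosan into the pouch. After 4 h, exudate collected with 1 ml saline and centrifuged; leukocytes counted in Burker chamber; LTB4 in supernatant by ELISA (ng/mL). n=6 mice per group.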

[5] = target: T2, Polyunsaturated fatty acid 5-lipoxygenase (Homo sapiens) (UniProt P09917); experiment: Inhibition of 5-LO in human M1 macrophages derived from LPS/IFNgamma-polarized human monocyte derived macrophages assessed as effect on LTB4 level at 3 uM preincubated for 15 mins followed by Escherichia coli (O6:K2:H1) challenge for 90 mins by LC-MS/MS analysis; parameters: scale not given: the % may be the effect or the level left
T2 sequence (whole entry): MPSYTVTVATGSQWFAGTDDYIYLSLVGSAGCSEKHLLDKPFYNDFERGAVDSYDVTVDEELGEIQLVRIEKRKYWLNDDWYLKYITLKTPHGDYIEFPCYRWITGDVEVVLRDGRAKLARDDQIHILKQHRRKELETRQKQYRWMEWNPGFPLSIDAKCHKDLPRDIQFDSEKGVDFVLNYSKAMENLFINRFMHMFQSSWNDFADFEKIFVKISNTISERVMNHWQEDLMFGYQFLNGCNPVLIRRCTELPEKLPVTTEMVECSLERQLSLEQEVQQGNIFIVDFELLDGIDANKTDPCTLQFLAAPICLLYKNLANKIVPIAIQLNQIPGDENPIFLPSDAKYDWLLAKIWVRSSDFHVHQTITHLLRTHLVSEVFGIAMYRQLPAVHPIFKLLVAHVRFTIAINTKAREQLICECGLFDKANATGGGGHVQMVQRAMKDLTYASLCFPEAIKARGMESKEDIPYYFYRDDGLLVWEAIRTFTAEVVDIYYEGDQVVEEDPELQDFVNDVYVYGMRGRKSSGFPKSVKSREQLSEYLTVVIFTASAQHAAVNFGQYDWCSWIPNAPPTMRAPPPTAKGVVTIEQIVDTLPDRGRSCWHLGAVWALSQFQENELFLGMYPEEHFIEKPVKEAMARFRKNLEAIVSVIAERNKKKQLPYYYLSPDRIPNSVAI
Summary of the method: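 Monocytes differentiated 6 days with GM-CSF (20 ng/ml) in RPMI/10% FCS, then polarized 48 h with LPS 100 ng/ml plus IFN-γ 20 ng/ml (M1). Cells (2 × 10^6) in PBS with 1 mM CaCl2 pre-incubated 15 min at 37 °C with 3 µM compound or 0.1% DMSO, then E. coli O6:K2:H1 (1:50) for 90 min. Methanol with deuterated standards added; SPE; UPLC-MS/MS; expressed as % of vehicle.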

[6] = tested on: Macrophage cell line; experiment: Modulation of 13-HDHA level in human M2 macrophages derived from IL4-polarized human monocyte derived macrophages at 3 uM preincubated for 15 mins followed by Escherichia coli (O6:K2:H1) challenge for 90 mins by LC-MS/MS analysis; format: functional; summary of the method: as §1
[7] = species: Homo sapiens; experiment: Modulation of LO-mediated RvE3 level in human M2 macrophages derived from IL4-polarized human monocyte derived macrophages at 3 uM preincubated for 15 mins followed by Escherichia coli (O6:K2:H1) challenge for 90 mins by LC-MS/MS analysis; summary of the method: as §1

- inhibition (INH) [2]: Not Active
- Activity [3]: 135%
- Activity [5]: 11%
- Activity [7]: 121%
Compound: O=C(O)c1ccc(N(Cc2cccc(OCc3ccccc3)c2)S(=O)(=O)c2ccc(-c3ccccc3)cc2)cc1
- Activity [1]: Active
- Activity [4]: Active
- Activity [6]: 127%
